Data set [1] can be described thus: Cell cycle arrest in human KU812 cells assessed as accumulation at G0/G1 phase at 0.3 uM after 12 hrs by propidium iodide/RNase staining based flow cytometry. The class given is functional. The procedure, abridged: (§1)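 Cells were exposed to serially diluted compound, then fixed in cold 70% ethanol overnight at -20 °C. They were stained with PI/RNase buffer for DNA-content cell-cycle analysis.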
On the technique in general: A flow cytometer gives signals particle by particle.

The nature of data set [2]: Tmax in Sprague-Dawley rat at 1 mg/kg, iv. The class given is ADME, organism-based. The settings on record: in vivo. The procedure, abridged:
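Male Sprague-Dawley rats, 6-8 weeks old, fasted overnight, dosed iv or po. Jugular vein blood (~0.2 mL, heparin) sampled at 1 min to 8 h (iv) or 5 min to 24 h (po). Plasma separated by centrifugation at 2-8 °C and stored at -80 °C before analysis.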

Data set [3] has as its target T1, Mast/stem cell growth factor receptor Kit (Homo sapiens, UniProt P10721). Put plainly: Inhibition of c-KIT autophosphorylation at Y719 in human GISTT1 cells at 0.03 to 10 uM measured after 2 hrs by immunoblotting. Type of data set: cell-based. The procedure, abridged:
(§2)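 After an ice-cold PBS wash, cells were lysed in RIPA buffer (50 mM Tris pH 8.0) with protease and phosphatase inhibitors, and protein was quantified by BCA. Lysates were run on SDS-PAGE, transferred to PVDF and blocked in 5% milk/TBST. Phospho- and total proteins were probed by immunoblot with ECL detection; β-actin served as loading control.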
(A western blot detects proteins with antibodies after separation by electrophoresis.)

The nature of data set [4]: Half life in Sprague-Dawley rat at 10 mg/kg, po. The class given is ADME, organism-based. The conditions noted are these: in vivo. The procedure, abridged:
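Male Sprague-Dawley rats aged six to eight weeks were fasted overnight and then dosed iv or orally. Blood (~0.2 mL) was drawn from the jugular vein into heparin and kept on ice. Sampling was at 1 min to 8 h for iv and 5 min to 24 h for oral. Plasma was separated by centrifugation at 2-8 °C and stored at -80 °C until analysis.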

In data set [5] the target is T1, Mast/stem cell growth factor receptor Kit. The settings on record: BaF3.
Data set [6] is described as follows: Cell cycle arrest in human MEG01 cells assessed as accumulation at G0/G1 phase at 0.3 uM after 24 hrs by propidium iodide/RNase staining based flow cytometry. The class given is functional. The conditions noted are these: MEG-01. The procedure, abridged: as §1
Data set [7] deals with Macrophage colony-stimulating factor 1 receptor (Homo sapiens, UniProt P07333). Put plainly: Inhibition of recombinant His-tagged human CSF1R cytoplasmic domain expressed in baculovirus expression system assessed as residual activity at 1 uM measured after 1 hr by FRET based Z'Lyte assay relative to control.
Chain of Macrophage colony-stimulating factor 1 receptor (P07333 whole entry, the tested form may be a part): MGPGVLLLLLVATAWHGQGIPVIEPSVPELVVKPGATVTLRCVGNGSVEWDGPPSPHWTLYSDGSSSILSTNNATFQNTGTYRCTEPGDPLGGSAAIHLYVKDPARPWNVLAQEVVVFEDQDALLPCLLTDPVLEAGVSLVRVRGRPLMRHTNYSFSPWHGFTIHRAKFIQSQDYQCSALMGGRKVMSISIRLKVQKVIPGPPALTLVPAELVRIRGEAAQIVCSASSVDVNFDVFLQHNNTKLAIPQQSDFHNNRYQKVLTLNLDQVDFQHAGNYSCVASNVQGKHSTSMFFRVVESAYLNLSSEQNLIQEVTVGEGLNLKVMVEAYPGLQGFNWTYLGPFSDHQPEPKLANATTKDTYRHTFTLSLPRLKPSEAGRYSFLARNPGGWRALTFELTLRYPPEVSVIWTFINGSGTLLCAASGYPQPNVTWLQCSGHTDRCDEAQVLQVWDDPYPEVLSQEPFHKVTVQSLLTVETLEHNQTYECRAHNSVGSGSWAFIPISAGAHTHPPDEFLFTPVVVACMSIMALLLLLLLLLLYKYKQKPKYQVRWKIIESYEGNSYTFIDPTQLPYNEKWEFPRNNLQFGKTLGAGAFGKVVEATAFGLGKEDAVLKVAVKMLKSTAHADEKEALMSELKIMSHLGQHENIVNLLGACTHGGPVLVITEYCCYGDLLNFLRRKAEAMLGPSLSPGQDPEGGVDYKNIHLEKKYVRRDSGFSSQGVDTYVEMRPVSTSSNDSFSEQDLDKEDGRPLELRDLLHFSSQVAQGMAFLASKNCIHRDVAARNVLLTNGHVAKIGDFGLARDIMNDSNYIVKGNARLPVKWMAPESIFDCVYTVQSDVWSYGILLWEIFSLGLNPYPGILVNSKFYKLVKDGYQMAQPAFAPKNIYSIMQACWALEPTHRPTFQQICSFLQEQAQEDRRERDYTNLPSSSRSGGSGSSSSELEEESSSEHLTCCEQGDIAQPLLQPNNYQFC
The target of data set [8] is T2, BCR/ABL p210 fusion protein (Homo sapiens, UniProt A1Z199). In words: Inhibition of BCR/ABL p210 fusion protein autophosphorylation at Y245 in human K562 cells measured after 2 hrs by immunoblotting. Type of data set: cell-based. The procedure, abridged:
as §2
Target sequence in this assay (A1Z199 whole entry, the tested form may be a part): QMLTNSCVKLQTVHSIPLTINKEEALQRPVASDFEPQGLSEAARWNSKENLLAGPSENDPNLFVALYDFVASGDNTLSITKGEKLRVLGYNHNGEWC

In data set [9] the test system is Mast/stem cell growth factor receptor Kit (Homo sapiens), P10721 [V654A]. Put plainly: Inhibition of Tel-fused c-KIT V654A mutant (unknown origin) expressed in BAF3 cells assessed as growth inhibition measured after 72 hrs by CellTiter-Glo or CCK8 assay. The class given is cell-based. Summed up:
(§3)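 BaF3 lines were made by retroviral transduction with kinase-fusion MSCV vectors packaged in HEK293T cells. Cells were selected with puromycin for 48 h, then selected again without IL-3 so growth depends on the introduced kinase. […] They were seeded at 1 to 2.5×10^4 cells/mL with compound dilutions and incubated 72 h. Viability was read by CellTiter-Glo luminescence or CCK-8 absorbance (450/655 nm), normalized to DMSO control; GI50 was curve-fitted from triplicate tests.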
(Cellular ATP, detected with luciferase, serves as a proxy for viable cell number.)

Data set [10] addresses T2, BCR/ABL p210 fusion protein. In words: Inhibition of BCR/ABL p210 fusion protein autophosphorylation at Y245 in human […] cells at 0.01 to 3 uM measured after 2 hrs by immunoblotting. Type of data set: cell-based. Summed up: as §2
Target sequence in this assay (A1Z199 1-97): as the sequence (A1Z199 whole entry, the tested form may be a part) above
For data set [11], the target named is T1, Mast/stem cell growth factor receptor Kit. Put plainly: Inhibition of c-KIT mediated signaling pathways assessed as reduction in ERK1/2 phosphorylation at T202/Y204 in human GIST882 cells at 0.03 to 10 uM measured after 2 hrs by immunoblotting. The class given is cell-based. The procedure, abridged: as §2
A further data set concerns Mus musculus. In words: Toxicity in nu/nu mouse xenografted with human K562 cells assessed as change in body weight at 25 to 100 mg/kg/day administered via oral gavage measured after 28 days. Type of data set: organism-based. The settings on record: in vivo, 672 h. The procedure, abridged:
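Female nu/nu mice given 10 million K562 cells in PBS/Matrigel (1:1) subcutaneously into the right flank. Once tumors reached 200 to 400 mm³, mice were randomized into groups of 4 or 5 and dosed daily by oral gavage in 0.5% methylcellulose/0.4% Tween80 in water, or vehicle, for 28 days. Body weight measured and expressed relative to initial; mean ± SEM.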

A further data set relates to MEG-01. Put plainly: Induction of apoptosis in human MEG01 cells assessed as increase in cleaved caspase-3 level at 0.1 to 3 uM by Western blot analysis. Type of data set: functional, cell-based.
Data set [12] deals with Platelet-derived growth factor receptor alpha (Homo sapiens) (UniProt P16234). Put plainly: Inhibition of Tel-fused PDGFR-alpha (unknown origin) expressed in BAF3 cells assessed as growth inhibition measured after 72 hrs by CellTiter-Glo or CCK8 assay. Type of data set: cell-based. Summed up: as §3
Chain of Platelet-derived growth factor receptor alpha (Homo sapiens) (P16234 whole entry, the tested form may be a part): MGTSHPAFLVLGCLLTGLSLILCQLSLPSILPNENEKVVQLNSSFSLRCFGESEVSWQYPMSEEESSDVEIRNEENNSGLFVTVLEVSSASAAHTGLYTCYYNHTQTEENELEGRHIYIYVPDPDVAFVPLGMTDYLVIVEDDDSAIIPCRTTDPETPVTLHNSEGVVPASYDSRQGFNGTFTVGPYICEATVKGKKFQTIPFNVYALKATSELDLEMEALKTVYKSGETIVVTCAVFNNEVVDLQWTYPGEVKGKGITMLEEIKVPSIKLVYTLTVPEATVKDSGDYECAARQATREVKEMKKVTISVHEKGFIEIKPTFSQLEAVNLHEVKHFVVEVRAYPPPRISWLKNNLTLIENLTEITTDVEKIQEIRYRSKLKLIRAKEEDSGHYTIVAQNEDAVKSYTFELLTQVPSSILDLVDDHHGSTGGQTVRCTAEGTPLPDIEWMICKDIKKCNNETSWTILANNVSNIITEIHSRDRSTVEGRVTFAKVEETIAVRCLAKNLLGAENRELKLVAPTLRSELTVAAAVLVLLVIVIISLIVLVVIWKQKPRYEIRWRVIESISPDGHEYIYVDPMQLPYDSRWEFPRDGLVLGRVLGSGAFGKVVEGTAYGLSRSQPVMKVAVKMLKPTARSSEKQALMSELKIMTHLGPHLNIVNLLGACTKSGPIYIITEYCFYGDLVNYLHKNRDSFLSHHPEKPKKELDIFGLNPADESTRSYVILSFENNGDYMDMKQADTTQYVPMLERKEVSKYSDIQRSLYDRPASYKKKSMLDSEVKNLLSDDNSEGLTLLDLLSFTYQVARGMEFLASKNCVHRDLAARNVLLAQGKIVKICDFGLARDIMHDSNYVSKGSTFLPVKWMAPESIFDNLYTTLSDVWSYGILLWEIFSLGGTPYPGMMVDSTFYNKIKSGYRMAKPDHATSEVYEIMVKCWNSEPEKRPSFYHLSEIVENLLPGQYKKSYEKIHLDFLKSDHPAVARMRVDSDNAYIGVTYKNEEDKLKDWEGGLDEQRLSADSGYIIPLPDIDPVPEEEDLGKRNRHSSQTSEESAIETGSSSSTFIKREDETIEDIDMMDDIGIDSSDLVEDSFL
The nature of data set [13]: Cell cycle arrest in human GISTT1 cells assessed as accumulation at G0/G1 phase at 0.3 uM after 24 hrs by propidium iodide/RNase staining based flow cytometry. The class given is functional. The procedure, abridged:
as §1

Data set [14] has as its target T1, Mast/stem cell growth factor receptor Kit. In words: Inhibition of c-KIT autophosphorylation at Y703 in human GIST882 cells at 0.01 to 3 uM measured after 2 hrs by immunoblotting. The class given is cell-based. Summed up: as §2
The next data set deals with K562. Put plainly: Induction of apoptosis in human K562 cells assessed as increase in cleaved caspase-3 level at 0.1 to 3 uM by Western blot analysis. The class given is functional, cell-based. The procedure, abridged: (§4)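 Cells were treated with DMSO or serially diluted compound for the indicated periods. They were washed in ice-cold PBS and lysed in RIPA buffer with protease/phosphatase inhibitors, and protein was quantified by BCA. Lysates were resolved by SDS-PAGE, transferred to PVDF and blocked in 5% milk/TBST. Blots were probed for PARP and caspase-3, with β-actin as loading control, and detected by ECL.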

The test system of another data set is GISTT1. In words: Induction of apoptosis in human GISTT1 cells assessed as increase in cleaved caspase-3 level at 0.1 to 3 uM by Western blot analysis. Type of data set: functional, cell-based. Summed up:
as §4

Data set [15] addresses T1, Mast/stem cell growth factor receptor Kit. Put plainly: Inhibition of c-KIT mediated signaling pathways assessed as reduction in ERK1/2 phosphorylation at T202/Y204 in human GISTT1 cells at 0.03 to 10 uM measured after 2 hrs by immunoblotting. The class given is cell-based. Summed up: as §2
For data set [16] the target is unchanged. The conditions noted are these: 1 uM.
Data set [17] has the same target. The settings on record: 1 uM. This is another data set of the same source.
Data set [18] has the same target. The settings on record: GISTT1, 1 uM.
Data set [19] is described as follows: Cell cycle arrest in human KU812 cells assessed as accumulation at G0/G1 phase at 1 uM after 12 hrs by propidium iodide/RNase staining based flow cytometry. Type of data set: functional. Summed up:
as §1

In data set [20] the target is T1, Mast/stem cell growth factor receptor Kit. The settings on record: 1 uM. The source holds these as a separate data set.

Molecules are shown by their SMILES. The source made the active and inactive calls. The rule behind the calls is not given here.

Consider 2 compounds from ChEMBL document CHEMBL3877303 (J Med Chem, 2017).

T1 sequence (P10721 whole entry): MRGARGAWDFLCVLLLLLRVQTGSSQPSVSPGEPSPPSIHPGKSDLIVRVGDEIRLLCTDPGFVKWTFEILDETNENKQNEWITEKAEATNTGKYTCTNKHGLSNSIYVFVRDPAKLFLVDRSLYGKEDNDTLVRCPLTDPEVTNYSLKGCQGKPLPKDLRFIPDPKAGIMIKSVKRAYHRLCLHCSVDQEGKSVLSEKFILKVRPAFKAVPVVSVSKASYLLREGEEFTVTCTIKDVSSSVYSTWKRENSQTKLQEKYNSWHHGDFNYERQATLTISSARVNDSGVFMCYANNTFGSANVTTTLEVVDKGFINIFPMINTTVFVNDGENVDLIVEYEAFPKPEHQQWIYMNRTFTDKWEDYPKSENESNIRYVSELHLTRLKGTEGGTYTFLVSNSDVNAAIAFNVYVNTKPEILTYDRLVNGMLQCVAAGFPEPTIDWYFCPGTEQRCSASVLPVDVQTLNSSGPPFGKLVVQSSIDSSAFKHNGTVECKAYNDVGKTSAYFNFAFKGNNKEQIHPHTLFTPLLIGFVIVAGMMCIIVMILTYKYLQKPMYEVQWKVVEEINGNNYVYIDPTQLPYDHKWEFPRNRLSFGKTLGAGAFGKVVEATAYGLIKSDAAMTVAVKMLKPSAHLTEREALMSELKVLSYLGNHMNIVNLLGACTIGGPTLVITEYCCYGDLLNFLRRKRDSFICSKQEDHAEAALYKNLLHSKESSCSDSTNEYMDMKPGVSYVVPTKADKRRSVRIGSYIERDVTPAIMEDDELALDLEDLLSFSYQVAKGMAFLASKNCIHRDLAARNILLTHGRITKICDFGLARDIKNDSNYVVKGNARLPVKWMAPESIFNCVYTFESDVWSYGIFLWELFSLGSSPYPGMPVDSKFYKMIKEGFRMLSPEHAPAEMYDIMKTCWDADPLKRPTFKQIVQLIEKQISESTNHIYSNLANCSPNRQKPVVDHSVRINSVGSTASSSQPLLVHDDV
Chain of Mast/stem cell growth factor receptor Kit (Homo sapiens), P10721 [V654A] (P10721 whole entry V654A, the tested form may be a part): as the sequence (P10721 whole entry) above, with V654A counted along it

As a reminder, the Tmax is the time at which the peak concentration occurs. The term half-life denotes the time in which the quantity being followed falls by half. Read a low half-life as fast loss. The GI50 is the concentration at which growth is held to half of that of the control. What is called EC50 is the concentration at which the effect is half-maximal. In the case of `Cc1ccc(C(=O)N2CCC(Oc3cc(NC(=O)c4ccc(CN5CCN(C)CC5)c(C(F)(F)F)c4)ccc3C)CC2)cn1`, the outcome (in [1]; in data set [6]; in the data set on MEG-01; in data set [13]; with K562; in the data set with GISTT1) was Active. In addition, the time of peak concentration (Tmax) in [2] was 1.02 min. For the same compound, the inhibition entry in data set [3], in data set [10], in data set [11], in data set [14] and in [15] was “Active” throughout. Further, the half-life in data set [4] is 170 min. The 50% growth inhibitory concentration (GI50) in data set [5] was 149 nM; in data set [9] it was 1840 nM; in data set [12], 12 nM. Besides, the Activity in data set [7] is 0.3%; in the data set on Mus musculus, “Non-Toxic”. In addition, the concentration for a half-maximal effect (EC50) in [8] was less than 100 nM.
Consider `Cc1ccc(NC(=O)c2ccc(CN3CCN(C)CC3)cc2)cc1Nc1nccc(-c2cccnc2)n1` [IMATINIB], for which the inhibition entry in data set [16], in data set [17], in data set [18] and in data set [20] was “Active” throughout. Also, the outcome in [19] was Active.
